Most compounds without a hit are left out; they make up all but 3.8% or so of the library.
Kir21 inh – inhibitors of mouse Kir2.1 inward-rectifier potassium channel; Inward rectifier potassium channel 2 (Mus musculus), P35561; HEK293-Kir2.1, FluxOR thallium flux fluorescence; active compounds read low; B-score at 10 µM; hit rate 0.85% among 310,000;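 active means fluorescence ratio B-score at or below minus 3 SD of library scores, with starting-brightness B-score within 2 SD, cut at about -4.2 in these data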;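 further: channel flux triggered by added potassium and thallium sulfate stimulus; B-score of peak minus minimum fluorescence over baseline after thallium stimulus; more negative B-score means stronger Kir2.1 block with less thallium influx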
KCNQ1 pot – potentiators or activators of KCNQ1 channel, primary screen, cell-based, thallium flux, high-throughput; hit rate 0.35% among 310,000; CHO-K1 KCNQ1, thallium flux FluxOR fluorescence; active compounds read high; AID 2648, 2010; B-score at 10 µM;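 active means fluorescence ratio B-score, a plate-corrected score, at least three library SD, with initial intensity B-score within 5 SD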
Target sequence (P51787 whole entry, looked up): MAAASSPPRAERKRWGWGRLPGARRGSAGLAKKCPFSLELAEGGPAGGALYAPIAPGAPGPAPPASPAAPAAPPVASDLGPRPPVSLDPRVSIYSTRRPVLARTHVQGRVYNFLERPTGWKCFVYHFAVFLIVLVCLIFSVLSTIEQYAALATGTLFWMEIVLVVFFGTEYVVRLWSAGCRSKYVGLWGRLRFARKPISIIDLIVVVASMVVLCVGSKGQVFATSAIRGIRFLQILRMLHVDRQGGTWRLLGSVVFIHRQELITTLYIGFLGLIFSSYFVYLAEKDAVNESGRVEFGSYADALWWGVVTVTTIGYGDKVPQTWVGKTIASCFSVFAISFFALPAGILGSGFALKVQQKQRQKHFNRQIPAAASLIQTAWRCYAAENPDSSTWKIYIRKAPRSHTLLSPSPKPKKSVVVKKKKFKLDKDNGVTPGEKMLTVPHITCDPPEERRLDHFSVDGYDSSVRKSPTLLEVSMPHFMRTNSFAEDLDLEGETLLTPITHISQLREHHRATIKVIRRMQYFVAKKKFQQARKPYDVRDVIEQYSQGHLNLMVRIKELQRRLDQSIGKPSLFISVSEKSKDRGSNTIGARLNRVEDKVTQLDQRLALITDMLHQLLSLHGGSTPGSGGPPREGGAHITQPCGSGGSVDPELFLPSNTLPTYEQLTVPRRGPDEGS
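Medium – assay buffer, equal DMSO in all wells · Material – CHO-K1 cell line with stable KCNQ1 potassium channel expression · Signal – kinetic FluxOR thallium fluorescence, 10-s 1-Hz baseline, 110-s post-stimulus read · Compound – single concentration per compound, DMSO matched to controls · Schedule – 37 °C overnight plating, 90-min dark dye load, 20-min compound pretreatment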
hERG rescue – hERG rescue from dofetilide block, primary screen, cell-based, CHO-hERG, FluxOR thallium flux, dofetilide IC70; Voltage-gated inwardly rectifying potassium channel KCNH2 (Homo sapiens), Q12809; dofetilide IC70 present; activation (rescue from dofetilide block), less the hit threshold, % at 10 µM; hit rate 0.51% among 310,000;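 active means activation above the mean of controls blocked by dofetilide plus 5 SD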;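 further: thallium influx through hERG after potassium depolarization seen as dye fluorescence rise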
KCNK9 block – KCNK9 potassium channel inhibitors, primary screen, HEK293 cells, thallium flux; Potassium channel subfamily K member 9 (Homo sapiens), Q9NPC2; B-score at 10 µM; hit rate 1.2% among 310,000; FluxOR thallium flux fluorescence; active compounds read low; AID 488922, 2010;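 active means ratio B-score over 3 SD below the library mean, with starting fluorescence within 5 SD of its mean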;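 further: negative B-score means less thallium flux so channel inhibition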
KCNQ1 block – inhibitors of human KCNQ1 channel, primary screen, cell-based, thallium flux, high-throughput. Potassium voltage-gated channel subfamily KQT member 1 (Homo sapiens), P51787. CHO-K1 KCNQ1, FluxOR thallium flux fluorescence; active compounds read high. B-score at 10 µM. hit rate 1.3% among 310,000. AID 2642, 2010;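 active means compounds whose thallium flux B-score, printed positive for inhibition, exceeds three library SD while starting fluorescence stays within three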;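 further: channel opened by potassium depolarization with thallium stimulus after 20 min compound exposure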
KCNK3 inh – human KCNK3 channel inhibitors, primary screen, CHO cells, FluxOR thallium flux, B-score; Potassium channel subfamily K member 3 (Homo sapiens), O14649; FluxOR fluorescence; active compounds read low; B-score at 10 µM; hit rate 0.84% among 340,000;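 active means B-score under library mean minus 4 SD, starting fluorescence ratio at most library mean plus 5 SD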;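 further: more negative B-score means stronger inhibition of thallium flux through KCNK3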
Numbers without * were called inactive; i = inactive; x = no result given.

SMILES	Kir21 inh	KCNQ1 pot	hERG rescue	KCNK9 block	KCNQ1 block	KCNK3 inh
Cc1ccc(S(=O)(=O)c2c(C)cc(C)nc2Oc2cccc(C(F)(F)F)c2)cc1	0	i	-6	-7.3*	i	i
CCc1ccc(-c2cc(C)no2)cc1S(=O)(=O)N1CCN(c2cccc(C)c2C)CC1	0	i	-10	i	i	i
CC(C)C(=O)N1CCN(c2ccccc2NC(=S)NC(=O)c2ccco2)CC1	0.7	i	-4	i	i	i
CCOc1ccccc1NC(=O)CSCC(=O)Nc1ccccc1	-3.7	i	-8	i	i	i
CC(C)(C)NC(=O)C(=O)NNC(=O)COc1ccc(Br)cc1	-0.57	8*	5.1*	i	i	i
COC(=O)c1ccnc(/C=N/O)c1	0.36	i	6.2*	i	i	i
O=C(CNc1cc(S(=O)(=O)N2CCOCC2)ccc1NCC1CCCO1)Nc1cccc(F)c1 (centres undefined)	-1.8	i	-4	i	i	i
COc1cc(CNCc2ccccn2)ccc1OCc1cccc(Cl)c1	-7.6*	i	-9	i	i	i
CCCC(=O)NC(Nc1ccccc1F)C(Cl)(Cl)Cl (centres undefined)	-8.1*	i	-10	i	i	x
COc1ccccc1CNC(=O)C(=O)Nc1ccc(C(=O)N2CCC(C)CC2)cc1	-1.2	i	-6	i	i	i
COc1ccc(CCN(C)C2CCCN(C(=O)c3sccc3C)C2)cc1OC (centres undefined)	-0.75	i	-8	i	i	i
COc1cc(/C=C2/C(=O)NN(c3ccc(C)c(Cl)c3)C2=O)cc([N+](=O)[O-])c1O	0.94	i	-17	i	i	i
CCOC(=O)C1=C(C)N(CC)C(=S)NC1c1ccc(Cl)cc1 (centres undefined)	-7.1*	i	-9	i	i	i
Cc1ccc(N2CC(C(=O)OCC(=O)c3ccc[nH]3)CC2=O)cc1 (centres undefined)	-0.26	i	-18	i	i	i
Cc1ccc(N2CCN(C(=O)Nc3cccc([N+](=O)[O-])c3)CC2C)cc1 (centres undefined)	0.01	i	-18	i	6*	i
CC1CC(C)CN(c2ncc3c(n2)CC(c2ccc(Cl)cc2)CC3=O)C1 (centres undefined)	1	i	-10	i	6*	i
O=C(Nc1cccc(-c2cccc(Cl)c2)c1)C1CCN(Cc2ccc(CO)o2)CC1	-6.1*	i	-31	i	i	i
COc1cc(C)ccc1OCC(=O)Nc1ccccc1N1CCOCC1	x	x	x	x	x	i
CCOc1cccc(C(=O)NNC(=O)CCC(=O)O)c1	0.75	i	-4	i	i	i
CSc1ccc(CN2CCC(Oc3cccc(C(=O)N4CCCC4)c3)CC2)cc1	-4.6*	i	-8	i	i	i
CC(C)CNC(=S)NC(=O)c1ccc(Cl)cc1Cl	-1.6	10*	-10	i	i	i
CC1CN(c2ccc([N+](=O)[O-])c(NCCOc3ccc(Cl)cc3)c2)CC(C)N1 (centres undefined)	-8*	i	-30	i	9*	i
CCOC(=O)C1CCN(C(=O)Cc2c(C(=O)O)n(CC)c3ccccc23)CC1	-0.6	i	5.5*	i	i	i
CCCOc1ccc(C(=O)NC(=S)NNC(=O)c2c(-c3ccccc3)noc2C)cc1	1.3	15*	-12	i	i	i
Cn1nc(-c2ccc(Cl)cc2)c2cc(C(=O)N3CCN(c4ccccn4)CC3)sc21	0.11	i	-6	i	i	-13*
SMILES	Kir21 inh	KCNQ1 pot	hERG rescue	KCNK9 block	KCNQ1 block	KCNK3 inh
Fc1ccccc1CNCCC(Cc1ccccc1)c1ccc2c(c1)OCO2 (centres undefined)	-8.7*	i	-21	i	i	i
O=C(/C(N=Nc1cccc([N+](=O)[O-])c1)=C(/O)c1ccc(Br)cc1)C(F)(F)F	-0.89	i	-16	-9.2*	9*	x
N#C/C(=N\Nc1cccc([N+](=O)[O-])c1)C(=O)c1ccc(Br)cc1	-2.3	i	-24	i	8*	i
Cc1onc(-c2ccccc2)c1C(O)c1ccc(F)cc1 (centres undefined)	-4.2	i	-6	i	i	i
CN1CCN(NC(=O)c2cc(-c3ccccn3)nc3ccccc23)CC1	0.65	i	-4	i	i	i
S=C(c1ccc(-c2cccc(Cl)c2)o1)N1CCOCC1	-2.3	i	-10	i	i	i
CC(C)=CCc1cc(-c2oc3cc(O)cc(O)c3c(=O)c2O)ccc1O	0.58	i	-13	i	i	i
CC(=O)c1ccc(S(=O)(=O)N(C)CCCC(=O)NCc2ccc3c(c2)OCO3)cc1	x	x	x	x	x	i
CCOC(=O)C(NCCc1ccccc1F)(NC(=O)CC)C(F)(F)F (centres undefined)	-0.53	i	-6	i	i	i
CCCc1cc(=O)n2[nH]cc(-c3ccc(Cl)cc3)c2n1	-0.18	10*	3	i	i	i
COc1ccc(S(=O)(=O)Nc2cc(C)on2)cc1	-1.4	i	-3	i	i	i
CC(=O)OCCn1c2nc(=O)[nH]c(=O)c-2nc2cc(C)c(C)cc21	-21	i	-46	i	37*	i
COc1cc(N(C)C)ccc1C=c1c2ccccc2n2c1cc(-c1ccccc1)[n+]2C	x	x	x	x	x	i
CCOC(=O)c1cnc2c(C)cccc2c1NCCc1ccc(OC)c(OC)c1	-7.6*	i	-13	i	i	i
C=CCn1c2ccccc2c2nn(C)c(=S)nc21	0.01	i	-3	i	i	i
Cc1ccc(C(C)NC(=S)NCc2ccc(F)cc2)cc1C (centres undefined)	-11*	i	-9	i	i	i
CC(C)N1CCC(N2CCN(C/C=C/c3ccccc3)CC2CCO)CC1 (centres undefined)	-0.25	i	-6	i	i	i
COCCCn1c(N)c(-c2nc3ccccc3n2C)c2nc3ccccc3nc21	-1	i	-30	i	i	i
CCOC(=O)c1c(-c2ccccc2)oc2ccc(O)c(CN(C)C)c12	-6.4*	i	-6	i	i	i

High-throughput results (PubChem BioAssay)
